# Bioassay records from PubChem.
# STAT3 activator: increases IL-6 driven STAT3 reporter signal | U3A cells, IL-6 STAT3-luciferase reporter, luminescence; 100% = signal with IL-6 EC80 alone | activation (% of control), % at 5.6 µM | actives 0.91% (n = 190,000);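 active = activation above the screen-wide mean of compound activation plus 3 SD, cut at about 130% in these data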;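 also: 0% = background luminescence of wells with medium and substrate only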
#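 Material: human STAT1-deficient U3A cells with stable STAT3-luciferase reporter / Probe or stimulus: IL-6 stimulus at 33 ng/mL final / Schedule: 1 h compound pre-exposure, 6 h IL-6 stimulation, 37 °C / Technique: luminescence / Read-out basis: percent of IL-6-only median luminescence / Control set: IL-6-only high control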
# STAT1 act: STAT1 signaling activation; NIH 3T3 STAT1-luciferase reporter, IFN-gamma, luminescence; 100% = IFN-gamma alone, no compound; activation (% of control), % at 5.5 µM; actives 2.6% (n = 200,000);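 active = activation above the screen-wide mean activation plus 3 SD, cut at about 130% in these data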;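 also: raw ratio to IFN-gamma control signal so 100% means no change and 0% no light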
# STAT1 blocker: STAT1 signaling inhibition; inhibition, % at 5.5 µM; actives 0.35% (n = 200,000); AID 920; NIH 3T3 STAT1-luciferase reporter, IFN-gamma, luminescence;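 active = inhibition above a set limit, the mean inhibition across all tested compounds plus 3 SD, cut at about 34% in these data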;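 also: 0% = IFN-gamma with DMSO and 100% = IFN-gamma with 300 µM nifuroxazide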
# FLuc act counter: affects firefly luciferase, flagging false hits in luciferase stimulation screens. AID 1027. ATPlite luciferase biochemical, luminescence, 10 min; 0 = ATP-free wells, 1 = DMSO control. 200,000 tested, under 10 active. activation factor at 10 µM. P08659;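 active = luciferase activation factor, scaled between plate controls, of at least 2 with compound at 10 µM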
# Target sequence (P08659 whole entry, looked up): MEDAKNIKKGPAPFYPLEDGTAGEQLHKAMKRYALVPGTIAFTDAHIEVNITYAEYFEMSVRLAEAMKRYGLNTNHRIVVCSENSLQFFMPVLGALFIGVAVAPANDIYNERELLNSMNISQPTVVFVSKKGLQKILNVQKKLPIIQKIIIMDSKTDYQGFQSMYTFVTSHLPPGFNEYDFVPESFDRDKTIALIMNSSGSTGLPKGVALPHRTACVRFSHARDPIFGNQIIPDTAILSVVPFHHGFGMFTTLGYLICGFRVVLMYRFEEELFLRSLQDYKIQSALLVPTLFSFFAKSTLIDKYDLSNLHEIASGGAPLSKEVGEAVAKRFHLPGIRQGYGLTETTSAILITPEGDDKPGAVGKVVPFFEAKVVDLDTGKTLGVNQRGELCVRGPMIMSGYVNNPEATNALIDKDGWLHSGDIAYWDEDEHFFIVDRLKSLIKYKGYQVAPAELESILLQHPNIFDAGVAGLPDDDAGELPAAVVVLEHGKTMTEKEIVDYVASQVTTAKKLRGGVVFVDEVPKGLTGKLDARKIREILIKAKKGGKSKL
#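 Assay system – cell-free luciferase reagent · Medium – PBS-based ATP solution · Dosing – test compounds dosed from 2 mM stocks in 100% DMSO · Timing – 10 min, room temperature · Technique – light output (luminescence) · Measure – luminescence gain marking luciferase activators · Controls – No-ATP low control, compound-free enzyme-plus-ATP high control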
# FLuc inh counter: Photinus pyralis luciferase inhibition counter-screen; AID 1006; P08659; inhibition, % at 10 µM; ATPLite firefly luciferase biochemical luminescence, 10 min; actives 1.5% (n = 200,000);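 active = inhibition above about 50% when tested at 10 µM, limit read from the data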
# STAT3 blocker: STAT3 signaling inhibition | inhibition, % at 5.5 µM | U3A cells, IL-6 STAT3-luciferase reporter, luminescence; host cell line lacks STAT1 | actives 0.89% (n = 190,000);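 active = inhibition above the mean inhibition across all screened compounds plus 3 SD, cut at about 44% in these data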;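 also: 0% = DMSO only wells and 100% = 100 µM nifuroxazide control wells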
# STAT1 act conf: confirmation of STAT1 signaling activators. activation (% of control), % at 5.7 µM. shares compounds with STAT1 act. actives 97% (n = 1,200). NIH 3T3 STAT1-luciferase reporter, IFN-gamma potentiation, luminescence; 100% = IFN-gamma EC80 alone, no compound. AID 1262;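 active = activation above a set limit carried over from the earlier primary STAT1 screen, cut at about 140% in these data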;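 also: simple ratio to median IFN-gamma plus DMSO wells so 0% means no light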
# NFkB act STAT1ct: counter-screen for STAT1 activators: NF-kappaB activation; actives 43% (n = 1,200); activation (% of control), % at 5.7 µM; HEK293T NF-kB luciferase reporter, TNF-alpha stimulated, luminescence; 100% = TNF-alpha with vehicle only; shares compounds with STAT1 act;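 active = activation above the mean of solvent-only control wells plus 3 SD, set per campaign, cut at about 130% in these data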;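 also: TNF-alpha given at a submaximal dose yielding about 80% of full reporter signal; values are well signal over median control so 100% means no change and 0% no light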
# STAT3 act 2: activates human STAT3, counter-screen to STAT1 activators. shares compounds with STAT1 act. U3A cells STAT3-luciferase reporter, IL-6, luminescence; cells lack STAT1; 100 = IL-6 alone, no compound effect. activation (% of control), % at 5.7 µM. actives 46% (n = 1,200);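 active = activation above the solvent-only control well mean plus 3 SD, set per plate batch, cut at about 110% in these data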;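 also: 0% = no luminescence and 100% = median IL-6 plus DMSO wells; higher means more STAT3 reporter activation so hits are non-selective activators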
# Starred values were filed as active, the others as inactive; x = no result given. Only some compounds are listed: those with a hit (about 4.9% of all), similar ones and a draw of the others.
SMILES,STAT3 activator,STAT1 act,STAT1 blocker,FLuc act counter,FLuc inh counter,STAT3 blocker,STAT1 act conf,NFkB act STAT1ct,STAT3 act 2
CNC(=O)c1c(NC(=O)c2nc3ccccc3s2)sc2c1CCC2,131,169*,-76,1,1,-27,189*,136*,133*
COCCNC(=O)CCCC(=O)NCCOC,94,94,7,1.1,-7,10,x,x,x
CCCC(=O)Nc1cccc(-c2nc3cc(C)c(C)cc3o2)c1,93,177*,-84,0.6,40,11,201*,128,107
Nc1nc(-c2ccc(Cl)cc2)nnc1-c1ccc(Br)cc1,95,165*,-73,0.7,28,9,191*,143*,105
Cc1csc2nc(CSc3ccc(Cl)cc3)cn12,86,153*,-58,0.8,21,20,198*,135*,109
CCOC(=O)CNC(=O)c1ccc(Cl)s1,105,102,-2,1,-1,-6,x,x,x
CCn1c(C)nc2cc(C(=O)NNC(=S)Nc3ccccc3)ccc21,97,160*,-67,0.6,39,10,228*,141*,118*
COc1cc(C(=O)Nc2ccc(C)cc2)c(-n2cnnn2)cc1OC,103,95,5,1.1,-10,9,x,x,x
COc1ccc(C[C@@H]2CN3C(=NC[C@@H]3C)N2CCNC(=O)c2ccc(C)c(Br)c2)cc1,x,85,18,1,-5,x,x,x,x
Cc1nc(NC(=O)c2cccs2)ccc1Br,102,161*,-69,0.8,22,2,201*,131,123*
COc1cccc(C2C3=C(N=c4s/c(=C\c5ccccc5O)c(=O)n42)c2ccccc2CC3)c1OC (stereo not given),113,88,13,1,-2,-2,x,x,x
CCC(=O)Nc1cccc(NC(=S)NC(=O)c2ccccc2)c1,112,151*,-57,0.8,15,-12,162*,128,114*
CCOC(=O)c1ccc(Cn2c(-c3ccccc3)nnc2-c2ccccc2)o1,97,103,-3,1,-4,8,x,x,x
COc1ccc(/C=N/Nc2ncc(-c3ccccc3)cn2)c(OC)c1,87,105,-6,1,-4,16,x,x,x
Nc1cccc(C(=O)OCC(=O)c2ccccc2)c1,108,181*,-93,0.3,69*,-9,181*,121,117*
Cc1ccccc1Nc1nc(N)nc(COC(=O)c2ccccc2)n1,123,119,-22,1,-4,-24,x,x,x
O=C(CCc1ccccc1)Nc1cc2c(cc1Cl)OCCO2,117,158*,-62,0.9,8,-19,181*,139*,115*
CCN(CC)c1ccc(NC(=O)c2ccco2)c(C)c1,90,101,-1,1,-2,14,x,x,x
CC(=O)c1ccc(NC(=O)/C(Cl)=C/c2ccccc2)cc1,94,154*,-60,0.7,29,14,200*,127,115*
CC(C)(C)c1ccc(C(=O)Nc2ccc([N+](=O)[O-])cn2)cc1,104,151*,-58,0.9,9,-2,213*,135*,99
O=S(=O)(c1ccccc1)N1CC=C(c2ccccc2)CC1,107,91,9,1,0,-8,x,x,x
CCOC(=O)c1ccc(OS(=O)(=O)c2ccccc2)c(OC)c1,122,174*,-83,1,3,-25,185*,141*,123*
O=c1c2ccccc2nc(/C=C/c2ccc([N+](=O)[O-])o2)n1CCCO,105,151*,-58,1.1,-5,-2,167*,157*,105
O=C(NCc1ccccc1)C1=C[C@H](C2CC2)C[C@H](OCCCCO)O1,x,106,-5,1.1,-7,x,x,x,x
COc1ccc(C(=O)/C(C#N)=N/Nc2ccccc2[N+](=O)[O-])cc1,99,106,-7,1.1,-7,5,x,x,x
SMILES,STAT3 activator,STAT1 act,STAT1 blocker,FLuc act counter,FLuc inh counter,STAT3 blocker,STAT1 act conf,NFkB act STAT1ct,STAT3 act 2
Brc1ccc(-c2nnc(-c3ccccc3Br)o2)cc1,98,164*,-68,0.5,46,8,216*,138*,102
Oc1ccccc1/C=N/N1CCCCC1,93,115,-16,0.9,13,8,x,x,x
CCOC(=O)C1(CCCc2ccccc2)CCN(C(=O)C2=C(C)OCCO2)CC1,96,92,8,1,0,8,x,x,x
O=C(c1ccccc1)c1ccc(N2CCCC2)cc1,106,151*,-56,0.7,28,0,143*,116,101
Nc1ccccc1NC1CCCCC1,107,108,-10,1,1,3,x,x,x
Cc1ccc(-c2ccc(=O)n(CC(=O)NCc3ccc(F)cc3)n2)cc1,103,100,-2,1.1,-8,3,x,x,x
Nc1nc(-c2ccc3ccccc3c2)cs1,89,169*,-75,0.6,44,20,195*,134*,107
O=C(OCc1csc(-c2ccccc2)n1)c1cccs1,96,152*,-57,0.6,44,8,181*,120,108
O=C(Nc1ccc(NC(=O)c2cccs2)cn1)c1ccccc1,85,153*,-59,0.8,17,20,201*,133,115*
c1ccc2c(-c3c[nH]c4ccccc34)c3ccccc3nc2c1,92,97,3,1.1,-7,19,x,x,x
CC(C)CC(=O)Nc1ccc2c(c1)oc1ccccc12,111,152*,-57,0.5,49,-10,190*,134*,106
Cc1cc2nc(-c3ccc(NC(=O)C(C)C)cc3)oc2cc1C,96,180*,-86,0.9,12,5,237*,146*,118*
COc1ccccc1N/C(N)=N/c1nc(C(F)(F)F)cc(=O)[nH]1,98,88,10,1,-2,8,x,x,x
Nc1ccc2oc(CCc3ccccc3)nc2c1,96,161*,-67,0.9,9,7,177*,143*,116*
Cc1sc(NC(=O)c2ccccc2)c(C#N)c1-c1ccccc1,104,166*,-74,0.7,31,-5,200*,141*,108
